Data reported in ChEMBL document CHEMBL4138275, “Taccalonolide Microtubule Stabilizers Generated Using Semisynthesis Define the Effects of Mono Acyloxy Moieties at C-7 or C-15 and Disubstitutions at C-7 and C-25” (J Nat Prod, 2018).
Calls of active or inactive are those of the source. No cut-off for these calls is given here.

Assays:
HeLa [1] = assay: Antiproliferative activity against human HeLa cells after 48 hrs by sulforhodamine B assay; format: functional, cell-based
In short: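 HeLa cells (STR-validated) grown in BME with 10% FBS and gentamycin, seeded 2500/well, left to adhere overnight, then exposed to compounds for 48 h. Cell density read by sulforhodamine B staining. IC50 is the concentration giving 50% inhibition of cell density versus vehicle, fitted by nonlinear regression. Mean of 3 or 4 experiments, each in triplicate, ±SD.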

HeLa [2] = assay: Induction of microtubule stabilization in human HeLa cells assessed as bundling of interphase microtubule at 5 times IC50 after 18 hrs by indirect immunofluorescence assay; format: cell-based
In short: (§1)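 HeLa cells treated for 18 h at 5-fold each compound's own antiproliferative IC50, with EtOH as vehicle control. Mitotic and interphase microtubules stained by indirect immunofluorescence with a β-tubulin antibody and viewed by fluorescence microscopy.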

HeLa [3] = assay: Induction of microtubule stabilization in human HeLa cells assessed as formation of multiple aberrant mitotic spindle at 5 times IC50 after 18 hrs by indirect immunofluorescence assay; format: cell-based; in short: as §1
Sus scrofa = species on record: Sus scrofa; assay: Induction of porcine brain tubulin polymerization at 5 uM by turbidimetric method
In short: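 Compound or vehicle (1% EtOH) added; samples prepared on ice, then warmed to 37 °C to start polymerization. Rate and extent followed turbidimetrically at 340 nm.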

Row | Structure (SMILES) | IC50 (HeLa [1]) [nM] | Activity (Sus scrofa) | Activity (HeLa [2]) | Activity (HeLa [3])
1 | CC(=O)O[C@H]1[C@H]2[C@H]([C@@H]3[C@@H](O)[C@@H]4[C@H]([C@H](C)C=C5OC(=O)[C@@](C)(OC(=O)CC(C)C)[C@@]54C)[C@@]3(C)[C@H]1OC(C)=O)[C@@H](OC(=O)CC(C)C)C(=O)[C@H]1C[C@@H]3O[C@@H]3[C@H](OC(C)=O)[C@]21C | > 20000 |  |  | 
2 | CC(=O)O[C@H]1[C@H]2[C@H]([C@@H]3[C@@H](OC(=O)c4ccc5c(c4)C(=O)c4ccccc4C5=O)[C@@H]4[C@H]([C@H](C)C=C5OC(=O)[C@@](C)(O)[C@@]54C)[C@@]3(C)[C@H]1OC(C)=O)[C@@H](O)C(=O)[C@H]1C[C@@H]3O[C@@H]3[C@H](OC(C)=O)[C@]21C | 7100 |  |  | 
3 | CC(=O)O[C@H]1[C@H]2[C@H]([C@@H]3[C@@H](O)[C@@H]4[C@H]([C@H](C)C=C5OC(=O)[C@@](C)(O)[C@@]54C)[C@@]3(C)[C@H]1OC(C)=O)[C@@H](OC(=O)c1ccc3c(c1)C(=O)c1ccccc1C3=O)C(=O)[C@H]1C[C@@H]3O[C@@H]3[C@H](OC(C)=O)[C@]21C | 3400 |  |  | 
4 | CC(=O)O[C@H]1[C@H]2[C@H]([C@@H]3[C@@H](OC(=O)C4CC4)[C@@H]4[C@H]([C@H](C)C=C5OC(=O)[C@@](C)(O)[C@@]54C)[C@@]3(C)[C@H]1OC(C)=O)[C@@H](O)C(=O)[C@H]1C[C@@H]3O[C@@H]3[C@H](OC(C)=O)[C@]21C | > 20000 |  |  | 
5 | CC(=O)O[C@H]1[C@H]2[C@H]([C@@H]3[C@@H](O)[C@@H]4[C@H]([C@H](C)C=C5OC(=O)[C@@](C)(O)[C@@]54C)[C@@]3(C)[C@H]1OC(C)=O)[C@@H](OC(=O)CC(C)C)C(=O)[C@H]1C[C@@H]3O[C@@H]3[C@H](OC(C)=O)[C@]21C | > 20000 |  |  | 
6 | CC(=O)O[C@H]1[C@H]2[C@H]([C@@H]3[C@@H](O)[C@@H]4[C@H]([C@H](C)C=C5OC(=O)[C@@](C)(O)[C@@]54C)[C@@]3(C)[C@H]1OC(C)=O)[C@@H](OC(=O)C(C)(C)C)C(=O)[C@H]1C[C@@H]3O[C@@H]3[C@H](OC(C)=O)[C@]21C | 10000 |  |  | 
7 | CC(=O)O[C@@H]1[C@H]2[C@H]3[C@H]([C@H](OC(C)=O)[C@H](OC(C)=O)[C@]2(C)[C@@H]2[C@@H]1[C@]1(C)C(=C[C@H]2C)OC(=O)[C@@]1(C)O)[C@]1(C)[C@H](C[C@@H]2O[C@@H]2[C@@H]1OC(C)=O)C(=O)[C@@H]3O [TACCALONOLIDE A] | 5400 |  |  | 
8 | CC(=O)O[C@H]1[C@H]2[C@H]([C@@H]3[C@@H](O)[C@@H]4[C@H]([C@H](C)C=C5OC(=O)[C@@](C)(OC(=O)C(C)C)[C@@]54C)[C@@]3(C)[C@H]1OC(C)=O)[C@@H](OC(=O)C(C)C)C(=O)[C@H]1C[C@@H]3O[C@@H]3[C@H](OC(C)=O)[C@]21C | > 20000 |  |  | 
9 | CC(=O)O[C@H]1[C@H]2[C@H]([C@@H]3[C@@H](O)[C@@H]4[C@H]([C@H](C)C=C5OC(=O)[C@@](C)(OC(=O)c6ccc7c(c6)C(=O)c6ccccc6C7=O)[C@@]54C)[C@@]3(C)[C@H]1OC(C)=O)[C@@H](OC(=O)c1ccc3c(c1)C(=O)c1ccccc1C3=O)C(=O)[C@H]1C[C@@H]3O[C@@H]3[C@H](OC(C)=O)[C@]21C | > 20000 |  |  | 
10 | CC(=O)O[C@H]1[C@H]2[C@H]([C@@H]3[C@@H](O)[C@@H]4[C@H]([C@H](C)C=C5OC(=O)[C@@](C)(OC(=O)C6CC6)[C@@]54C)[C@@]3(C)[C@H]1OC(C)=O)[C@@H](OC(=O)C1CC1)C(=O)[C@H]1C[C@@H]3O[C@@H]3[C@H](OC(C)=O)[C@]21C | > 20000 |  |  | 
11 | CC(=O)O[C@H]1[C@H]2[C@H]([C@@H]3[C@@H](O)[C@@H]4[C@H]([C@H](C)C=C5OC(=O)[C@@](C)(O)[C@@]54C)[C@@]3(C)[C@H]1OC(C)=O)[C@@H](OC(=O)C(C)C)C(=O)[C@H]1C[C@@H]3O[C@@H]3[C@H](OC(C)=O)[C@]21C | 4700 |  |  | 
12 | CC(=O)O[C@H]1[C@H]2[C@H]([C@@H]3[C@@H](OC=O)[C@@H]4[C@H]([C@H](C)C=C5OC(=O)[C@@](C)(O)[C@@]54C)[C@@]3(C)[C@H]1OC(C)=O)[C@@H](O)C(=O)[C@H]1C[C@@H]3O[C@@H]3[C@H](OC(C)=O)[C@]21C | > 20000 |  |  | 
13 | CC(=O)O[C@H]1[C@H]2[C@H]([C@@H]3[C@@H](OC(=O)C(C)C)[C@@H]4[C@H]([C@H](C)C=C5OC(=O)[C@@](C)(O)[C@@]54C)[C@@]3(C)[C@H]1OC(C)=O)[C@@H](O)C(=O)[C@H]1C[C@@H]3O[C@@H]3[C@H](OC(C)=O)[C@]21C | > 20000 |  |  | 

Compounds with a lower IC50 (HeLa [1]), results first:

Row | IC50 (HeLa [1]) [nM] | Activity (Sus scrofa) | Structure (SMILES) | Activity (HeLa [2]) | Activity (HeLa [3])
14 | 3000 |  | CC(=O)O[C@H]1[C@H]2[C@H]([C@@H]3[C@@H](O)[C@@H]4[C@H]([C@H](C)[C@H]5O[C@]56OC(=O)[C@@](C)(OC(=O)c5ccc7c(c5)C(=O)c5ccccc5C7=O)[C@]46C)[C@@]3(C)[C@H]1OC(C)=O)[C@@H](OC(=O)c1ccc3c(c1)C(=O)c1ccccc1C3=O)C(=O)[C@H]1C[C@@H]3O[C@@H]3[C@H](OC(C)=O)[C@]21C |  | 
15 | 2400 |  | CC(=O)O[C@H]1[C@H]2[C@H]([C@@H]3[C@@H](OC(=O)C(C)(C)C)[C@@H]4[C@H]([C@H](C)C=C5OC(=O)[C@@](C)(O)[C@@]54C)[C@@]3(C)[C@H]1OC(C)=O)[C@@H](O)C(=O)[C@H]1C[C@@H]3O[C@@H]3[C@H](OC(C)=O)[C@]21C |  | 
16 | 1500 |  | CC(=O)O[C@H]1[C@H]2[C@H]([C@@H]3[C@@H](OC(=O)CC(C)C)[C@@H]4[C@H]([C@H](C)C=C5OC(=O)[C@@](C)(O)[C@@]54C)[C@@]3(C)[C@H]1OC(C)=O)[C@@H](O)C(=O)[C@H]1C[C@@H]3O[C@@H]3[C@H](OC(C)=O)[C@]21C |  | 
17 | 790 |  | CC(=O)O[C@H]1[C@H]2[C@H]([C@@H]3[C@@H](O)[C@@H]4[C@H]([C@H](C)[C@H]5O[C@]56OC(=O)[C@@](C)(OC(=O)C(C)C)[C@]46C)[C@@]3(C)[C@H]1OC(C)=O)[C@@H](OC(=O)C(C)C)C(=O)[C@H]1C[C@@H]3O[C@@H]3[C@H](OC(C)=O)[C@]21C |  | Active
18 | 250 |  | CC(=O)O[C@H]1[C@H]2[C@H]([C@@H]3[C@@H](O)[C@@H]4[C@H]([C@H](C)[C@H]5O[C@]56OC(=O)[C@@](C)(OC(=O)CC(C)C)[C@]46C)[C@@]3(C)[C@H]1OC(C)=O)[C@@H](OC(=O)CC(C)C)C(=O)[C@H]1C[C@@H]3O[C@@H]3[C@H](OC(C)=O)[C@]21C | Active | Active
19 | 130 |  | CC(=O)O[C@H]1[C@H]2[C@H]([C@@H]3[C@@H](O)[C@@H]4[C@H]([C@H](C)[C@H]5O[C@]56OC(=O)[C@@](C)(OC(=O)C5CC5)[C@]46C)[C@@]3(C)[C@H]1OC(C)=O)[C@@H](OC(=O)C1CC1)C(=O)[C@H]1C[C@@H]3O[C@@H]3[C@H](OC(C)=O)[C@]21C | Active | Active
20 | 38 |  | CC(=O)O[C@H]1[C@H]2[C@H]([C@@H]3[C@@H](OC(=O)c4ccc5c(c4)C(=O)c4ccccc4C5=O)[C@@H]4[C@H]([C@H](C)[C@H]5O[C@]56OC(=O)[C@@](C)(O)[C@]46C)[C@@]3(C)[C@H]1OC(C)=O)[C@@H](O)C(=O)[C@H]1C[C@@H]3O[C@@H]3[C@H](OC(C)=O)[C@]21C |  | 
21 | 22 |  | CC(=O)O[C@H]1[C@H]2[C@H]([C@@H]3[C@@H](O)[C@@H]4[C@H]([C@H](C)[C@H]5O[C@]56OC(=O)[C@@](C)(O)[C@]46C)[C@@]3(C)[C@H]1OC(C)=O)[C@@H](OC(=O)c1ccc3c(c1)C(=O)c1ccccc1C3=O)C(=O)[C@H]1C[C@@H]3O[C@@H]3[C@H](OC(C)=O)[C@]21C |  | 
22 | 19 |  | CC(=O)O[C@H]1[C@H]2[C@H]([C@@H]3[C@@H](O)[C@@H]4[C@H]([C@H](C)[C@H]5O[C@]56OC(=O)[C@@](C)(O)[C@]46C)[C@@]3(C)[C@H]1OC(C)=O)[C@@H](OC(=O)C(C)C)C(=O)[C@H]1C[C@@H]3O[C@@H]3[C@H](OC(C)=O)[C@]21C | Active | Active
23 | 9 | Active | CC(=O)O[C@H]1[C@H]2[C@H]([C@@H]3[C@@H](O)[C@@H]4[C@H]([C@H](C)[C@H]5O[C@]56OC(=O)[C@@](C)(O)[C@]46C)[C@@]3(C)[C@H]1OC(C)=O)[C@@H](OC(=O)C(C)(C)C)C(=O)[C@H]1C[C@@H]3O[C@@H]3[C@H](OC(C)=O)[C@]21C | Active | Active
24 | 8.4 |  | CC(=O)O[C@H]1[C@H]2[C@H]([C@@H]3[C@@H](OC=O)[C@@H]4[C@H]([C@H](C)[C@H]5O[C@]56OC(=O)[C@@](C)(O)[C@]46C)[C@@]3(C)[C@H]1OC(C)=O)[C@@H](O)C(=O)[C@H]1C[C@@H]3O[C@@H]3[C@H](OC(C)=O)[C@]21C |  | Active
